Results published in ChEMBL document CHEMBL1641431, “Triazoloquinazolinediones as novel high affinity ligands for the benzodiazepine site of GABA(A) receptors” (Bioorg Med Chem, 2011).

Columns and labels:
[1] = Displacement of [3H]flumazenil form benzodiazepine-binding site of GABA(A) receptor in rat cortical membrane after 30 mins by glass fiber filtration assay; type: cell membranes; conditions: in the assay text read “after 40 mins” for “after 30 mins”
Method in brief: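 Rat cortex homogenized in 30 mM Tris–HCl pH 7.4, washed by 27,000g spins, held at 37 °C for 30 min, stored at −20 °C. Membranes (1 mg original tissue/0.55 mL) in 50 mM Tris–citrate pH 7.1 with 1 nM final [3H]flumazenil, 40 min at 0–4 °C. GF/C filtration. Nonspecific binding with 1 µM clonazepam. IC50 from 4–6 concentrations; Ki = IC50/(1+L/KD).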

[2] = target: T1, GABA-A receptor; alpha-3/beta-3/gamma-2 (Homo sapiens, UniProt P18507+P28472+P34903); experiment: Displacement of [3H]flumazenil human recombinant alpha3beta3gamma2 GABA(A) receptor expressed in HEK293 cells after 30 mins by glass fiber filtration assay; type: cell-based; conditions: in the assay text read “after 40 mins” for “after 30 mins”
T1 sequence (P18507 whole entry): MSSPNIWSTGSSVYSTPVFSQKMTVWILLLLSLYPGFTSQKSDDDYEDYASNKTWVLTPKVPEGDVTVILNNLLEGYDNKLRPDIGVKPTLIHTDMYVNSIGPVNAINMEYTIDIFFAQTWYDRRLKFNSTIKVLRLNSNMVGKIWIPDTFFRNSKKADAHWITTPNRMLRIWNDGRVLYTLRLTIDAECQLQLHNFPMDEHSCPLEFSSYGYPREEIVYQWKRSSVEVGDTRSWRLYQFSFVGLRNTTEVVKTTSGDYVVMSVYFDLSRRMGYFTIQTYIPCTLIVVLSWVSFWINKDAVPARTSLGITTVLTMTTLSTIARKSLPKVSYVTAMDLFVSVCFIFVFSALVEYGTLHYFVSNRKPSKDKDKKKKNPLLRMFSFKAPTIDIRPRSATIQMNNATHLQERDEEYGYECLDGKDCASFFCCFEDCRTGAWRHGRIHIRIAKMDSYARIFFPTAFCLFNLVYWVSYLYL
T1 sequence (P28472 whole entry): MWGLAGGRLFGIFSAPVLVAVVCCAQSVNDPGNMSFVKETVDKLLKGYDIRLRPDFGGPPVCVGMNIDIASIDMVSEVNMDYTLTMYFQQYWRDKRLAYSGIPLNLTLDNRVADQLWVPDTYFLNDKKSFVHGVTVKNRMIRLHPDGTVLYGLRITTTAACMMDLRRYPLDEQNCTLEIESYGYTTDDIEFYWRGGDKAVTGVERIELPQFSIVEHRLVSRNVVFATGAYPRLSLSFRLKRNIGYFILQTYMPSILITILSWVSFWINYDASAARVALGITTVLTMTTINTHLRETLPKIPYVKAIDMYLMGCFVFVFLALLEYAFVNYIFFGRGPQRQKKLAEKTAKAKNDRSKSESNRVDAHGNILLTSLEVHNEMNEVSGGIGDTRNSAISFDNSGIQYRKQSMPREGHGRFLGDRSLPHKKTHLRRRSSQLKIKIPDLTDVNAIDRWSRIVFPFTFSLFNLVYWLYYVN
T1 sequence (P34903 whole entry): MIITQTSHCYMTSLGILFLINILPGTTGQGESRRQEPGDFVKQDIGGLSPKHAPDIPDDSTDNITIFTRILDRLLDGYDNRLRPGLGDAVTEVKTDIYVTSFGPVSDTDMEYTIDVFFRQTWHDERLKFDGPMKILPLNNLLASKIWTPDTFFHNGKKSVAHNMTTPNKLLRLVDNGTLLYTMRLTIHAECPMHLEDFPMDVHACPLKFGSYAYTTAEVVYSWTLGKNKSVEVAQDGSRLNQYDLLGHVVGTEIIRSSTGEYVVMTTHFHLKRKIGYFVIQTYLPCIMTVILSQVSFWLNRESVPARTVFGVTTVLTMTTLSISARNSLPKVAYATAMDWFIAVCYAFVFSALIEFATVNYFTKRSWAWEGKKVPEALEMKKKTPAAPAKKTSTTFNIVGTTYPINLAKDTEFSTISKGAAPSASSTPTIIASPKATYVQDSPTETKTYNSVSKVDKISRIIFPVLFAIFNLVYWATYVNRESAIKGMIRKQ
Method in brief: (§1)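 HEK cell membranes carrying human receptors in 50 mM Tris–citrate pH 7.1 with 1 nM final [3H]flumazenil, incubated 40 min on ice (0–4 °C). Filtered on GF/C and washed with ice-cold buffer. Clonazepam 1 µM final defined nonspecific binding. IC50 from 4–6 test concentrations, converted by Ki = IC50/(1+L/KD). Mean ± SD of three determinations.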

[3] = target: T2, GABA-A receptor; alpha-2/beta-3/gamma-2 (Homo sapiens, UniProt P18507+P28472+P47869); experiment: Displacement of [3H]flumazenil human recombinant alpha2beta3gamma2 GABA(A) receptor expressed in HEK293 cells after 30 mins by glass fiber filtration assay; type: cell-based; conditions: in the assay text read “after 40 mins” for “after 30 mins”; method in brief: as §1
T2 sequence (P18507 whole entry): T1 sequence (P18507 whole entry)
T2 sequence (P28472 whole entry): T1 sequence (P28472 whole entry)
T2 sequence (P47869 whole entry): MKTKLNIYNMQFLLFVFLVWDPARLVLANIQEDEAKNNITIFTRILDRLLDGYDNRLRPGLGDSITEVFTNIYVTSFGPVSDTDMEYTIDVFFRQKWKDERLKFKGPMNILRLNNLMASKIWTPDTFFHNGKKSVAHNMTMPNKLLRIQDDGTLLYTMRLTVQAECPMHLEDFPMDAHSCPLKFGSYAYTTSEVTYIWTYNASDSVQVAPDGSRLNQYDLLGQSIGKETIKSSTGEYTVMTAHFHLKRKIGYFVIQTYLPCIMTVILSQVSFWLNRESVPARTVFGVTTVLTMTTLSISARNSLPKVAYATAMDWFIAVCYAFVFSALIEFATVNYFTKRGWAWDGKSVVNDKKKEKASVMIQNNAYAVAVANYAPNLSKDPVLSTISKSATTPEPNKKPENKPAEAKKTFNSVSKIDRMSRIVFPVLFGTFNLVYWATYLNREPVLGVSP

[4] = target: T3, GABA-A receptor; alpha-1/beta-3/gamma-2 (Homo sapiens, UniProt P14867+P18507+P28472); experiment: Displacement of [3H]flumazenil human recombinant alpha1beta3gamma2 GABA(A) receptor expressed in HEK293 cells after 30 mins by glass fiber filtration assay; type: cell-based; conditions: in the assay text read “after 40 mins” for “after 30 mins”; method in brief: as §1
T3 sequence (P14867 whole entry): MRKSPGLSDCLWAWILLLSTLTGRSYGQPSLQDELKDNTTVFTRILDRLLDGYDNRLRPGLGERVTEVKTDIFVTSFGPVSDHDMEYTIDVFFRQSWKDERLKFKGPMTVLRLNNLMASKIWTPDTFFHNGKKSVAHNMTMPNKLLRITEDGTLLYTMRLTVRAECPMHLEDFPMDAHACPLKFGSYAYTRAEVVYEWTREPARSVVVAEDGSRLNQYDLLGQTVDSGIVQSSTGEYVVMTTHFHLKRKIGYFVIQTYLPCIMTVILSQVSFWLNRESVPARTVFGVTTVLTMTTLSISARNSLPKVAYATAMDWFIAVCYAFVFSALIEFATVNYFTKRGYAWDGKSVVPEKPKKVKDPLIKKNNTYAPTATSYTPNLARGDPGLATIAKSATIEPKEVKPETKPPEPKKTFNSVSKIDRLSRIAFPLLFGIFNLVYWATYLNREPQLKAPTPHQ
T3 sequence (P18507 whole entry): T1 sequence (P18507 whole entry)
T3 sequence (P28472 whole entry): T1 sequence (P28472 whole entry)

Homo sapiens [5] = species on record: Homo sapiens; experiment: Selectivity ratio of Ki for human recombinant alpha2beta3gamma2 GABA(A) receptor to Ki for human recombinant alpha1beta3gamma2 GABA(A) receptor
Method in brief: (§2)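 Ratio of the Ki at the named subtype to the Ki at α1β3γ2. Both Ki values come from [3H]flumazenil (1 nM) displacement on membranes of HEK cells with human receptors, run 40 min at 0–4 °C with GF/C filtration. Ki = IC50/(1+L/KD).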

Homo sapiens [6] = species on record: Homo sapiens; experiment: Selectivity ratio of Ki for human recombinant alpha5beta3gamma2 GABA(A) receptor to Ki for human recombinant alpha1beta3gamma2 GABA(A) receptor; method in brief: as §2
[7] = target: T4, GABA-A receptor; alpha-5/beta-3/gamma-2 (Homo sapiens, UniProt P18507+P28472+P31644); experiment: Displacement of [3H]flumazenil human recombinant alpha5beta3gamma2 GABA(A) receptor expressed in HEK293 cells after 30 mins by glass fiber filtration assay; type: cell-based; conditions: in the assay text read “after 40 mins” for “after 30 mins”; method in brief: as §1
T4 sequence (P18507 whole entry): T1 sequence (P18507 whole entry)
T4 sequence (P28472 whole entry): T1 sequence (P28472 whole entry)
T4 sequence (P31644 whole entry): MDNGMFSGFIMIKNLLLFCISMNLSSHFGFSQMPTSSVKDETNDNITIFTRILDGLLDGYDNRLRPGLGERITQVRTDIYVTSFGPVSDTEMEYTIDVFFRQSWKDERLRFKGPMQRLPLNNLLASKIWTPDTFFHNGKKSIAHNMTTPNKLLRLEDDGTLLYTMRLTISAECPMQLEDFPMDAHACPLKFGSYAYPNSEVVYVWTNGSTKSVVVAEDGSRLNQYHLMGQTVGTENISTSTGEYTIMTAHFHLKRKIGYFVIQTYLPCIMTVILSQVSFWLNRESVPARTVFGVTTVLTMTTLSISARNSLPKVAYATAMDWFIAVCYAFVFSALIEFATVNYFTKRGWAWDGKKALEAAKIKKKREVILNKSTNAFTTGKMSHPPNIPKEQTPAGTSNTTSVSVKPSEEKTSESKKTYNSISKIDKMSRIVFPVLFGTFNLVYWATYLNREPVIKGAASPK

Homo sapiens [8] = species on record: Homo sapiens; experiment: Selectivity ratio of Ki for human recombinant alpha3beta3gamma2 GABA(A) receptor to Ki for human recombinant alpha1beta3gamma2 GABA(A) receptor; method in brief: as §2

O=c1[nH]c2ccc(Br)cc2c2nn(-c3ccccc3F)c(=O)n12
Ki [1]: 0.2 nM

Cc1ccc(-n2nc3c4cc(Cc5ccccc5)ccc4[nH]c(=O)n3c2=O)cc1
Ki [1]: 1 nM

Cc1ccc(-n2nc3c4cc(CCc5ccncc5)ccc4[nH]c(=O)n3c2=O)cc1
Ki [1]: 0.17 nM

Cc1ccc2[nH]c(=O)n3c(=O)n(-c4ccccc4)nc3c2c1
Ki [2]: 1.3 nM | Ki [3]: 1 nM | Ki [4]: 0.43 nM | Ki [1]: 0.62 nM | Ratio Ki (Homo sapiens [5]): 2

Cc1ccc(-n2nc3c4cc(C#Cc5ccccc5)ccc4[nH]c(=O)n3c2=O)cc1
Ki [1]: 40 nM

Cc1ccc(-n2nc3c4cc(CCc5ccsc5)ccc4[nH]c(=O)n3c2=O)cc1
Ratio Ki (Homo sapiens [6]): 26 | Ki [2]: 0.71 nM | Ki [3]: 1.7 nM | Ki [4]: 0.14 nM | Ki [1]: 0.94 nM | Ki [7]: 3.6 nM | Ratio Ki (Homo sapiens [8]): 5

Cc1ccc(-n2nc3c4cc(CCc5ccc(-c6ccccc6)cc5)ccc4[nH]c(=O)n3c2=O)cc1
Ki [1]: 1570 nM

Cc1ccc(-n2nc3c4cc(Cc5cccc(F)c5)ccc4[nH]c(=O)n3c2=O)cc1
Ki [1]: 2.1 nM

Cc1ccc(-n2nc3c4cc(CCc5ccc(Oc6ccccc6)cc5)ccc4[nH]c(=O)n3c2=O)cc1
Ki [1]: 123 nM

O=c1[nH]c2ccc(Br)cc2c2nn(-c3ccccc3)c(=O)n12
Ki [1]: 0.24 nM

O=c1[nH]c2ccc(Br)cc2c2nn(-c3ccc(Cl)cc3)c(=O)n12
Ki [1]: 0.6 nM

Cc1ccc(-n2nc3c4cc(CCc5cccnc5)ccc4[nH]c(=O)n3c2=O)cc1
Ratio Ki (Homo sapiens [6]): 13 | Ki [2]: 2.3 nM | Ki [3]: 4.4 nM | Ki [4]: 0.68 nM | Ki [1]: 0.2 nM | Ki [7]: 9.1 nM | Ratio Ki (Homo sapiens [8]): 3

Cc1ccc(-n2nc3c4cc(Br)ccc4[nH]c(=O)n3c2=O)cc1
Ki [1]: 0.47 nM

Cc1ccc(-n2nc3c4cc(Cc5ccsc5)ccc4[nH]c(=O)n3c2=O)cc1
Ki [1]: 0.23 nM

Cc1ccc(-n2nc3c4cc(CCc5ccccc5)ccc4[nH]c(=O)n3c2=O)cc1
Ki [2]: 9.7 nM | Ki [3]: 65 nM | Ki [4]: 3.6 nM | Ki [1]: 4 nM | Ki [7]: 66 nM | Ratio Ki (Homo sapiens [5]): 18

Cc1ccc(-n2nc3c4cc(CCC(=O)O)ccc4[nH]c(=O)n3c2=O)cc1
Ki [1]: 1.4 nM

Cc1ccc(-n2nc3c4cc(CCc5ccccn5)ccc4[nH]c(=O)n3c2=O)cc1
Ki [1]: 0.53 nM

Cc1ccc(-n2nc3c4cc(CCc5cccc(O)c5)ccc4[nH]c(=O)n3c2=O)cc1
Ki [1]: 12.4 nM
